Data published in ChEMBL document CHEMBL1287652, “QSAR modeling, synthesis and bioassay of diverse leukemia RPMI-8226 cell line active agents” (2010).

What was measured:
Assay type in all cases: functional
[1] = test system: HCT-116; assay: Antitumor activity against human HCT116 cells at 10 uM after 48 hrs by sulforhodamine B assay relative to control; settings: HCT-116, 48 h, values are per cent of control
Summary of the method: (§1)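 Single-dose screen in a 55-line panel. Cells in RPMI-1640 with 5% FBS and 2 mM glutamine were preincubated for 24 h, then exposed to compound (DMSO stock diluted in medium) for 48 h at 37 °C with 5% CO2. Cells were fixed with cold TCA, stained with 0.4% SRB in 1% acetic acid, and dye was solubilized in 10 mM Tris base and read at 515 nm. Growth is given as percent of untreated control.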

[2] = test system: NCI-H322M; assay: Antitumor activity against human NCI-H322M cells at 10 uM after 48 hrs by sulforhodamine B assay relative to control; settings: values are per cent of control
Summary of the method: (§2)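 NCI panel lines were grown in RPMI-1640 with 5% FBS and 2 mM L-glutamine and seeded at 5000–40,000 cells/well according to doubling time. After 24 h at 37 °C, 5% CO2, one dose from a DMSO stock was added for 48 h. Cells were TCA-fixed (10% final adherent, 16% suspension), SRB-stained and read at 515 nm. Percent growth is relative to untreated control.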

[3] = test system: OVCAR-5; assay: Antitumor activity against human OVCAR5 cells at 10 uM after 48 hrs by sulforhodamine B assay relative to control; settings: OVCAR-5, 48 h, values are per cent of control; summary of the method: as §2
[4] = test system: HL-60(TB); assay: Antitumor activity against human HL-60(TB) cells at 10 uM after 48 hrs by sulforhodamine B assay relative to control; settings: HL-60, 48 h
Summary of the method: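 Single-dose NCI screen. Cells were in RPMI-1640 with 5% FBS and 2 mM L-glutamine, plated by doubling time and held 24 h at 37 °C in 5% CO2 before dosing. Exposure was 48 h. Suspension cells were fixed in situ with TCA (final 16%), SRB-stained, and read at 515 nm. Percentage growth was expressed relative to untreated control cells.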

[5] = test system: NCI-H522; assay: Antitumor activity against human NCI-H522 cells at 10 uM after 48 hrs by sulforhodamine B assay relative to control; settings: NCI-H522, 48 h, values are per cent of control; summary of the method: as §2
[6] = test system: SNB-19; assay: Antitumor activity against human SNB19 cells at 10 uM after 48 hrs by sulforhodamine B assay relative to control; settings: SNB-19, 48 h, values are per cent of control; summary of the method: as §2
[7] = test system: SK-OV-3; assay: Antitumor activity against human SKOV3 cells at 10 uM after 48 hrs by sulforhodamine B assay relative to control; settings: SK-OV-3, 48 h, values are per cent of control; summary of the method: as §2
[8] = test system: MDA-MB-468; assay: Antitumor activity against human MDA-MB-468 cells at 10 uM after 48 hrs by sulforhodamine B assay relative to control; settings: MDA-MB-468, 48 h, values are per cent of control; summary of the method: as §2
[9] = test system: NCI-H460; assay: Antitumor activity against human NCI-H460 cells at 10 uM after 48 hrs by sulforhodamine B assay relative to control; settings: NCI-H460, 48 h, values are per cent of control; summary of the method: as §2
[10] = test system: SF-539; assay: Antitumor activity against human SF539 cells at 10 uM after 48 hrs by sulforhodamine B assay relative to control; settings: SF-539, 48 h, values are per cent of control; summary of the method: as §2
[11] = test system: OVCAR-3; assay: Antitumor activity against human OVCAR-3 cells at 10 uM after 48 hrs by sulforhodamine B assay relative to control; settings: OVCAR-3, 48 h, values are per cent of control; summary of the method: as §2
[12] = test system: SR; assay: Antitumor activity against human SR cells at 10 uM after 48 hrs by sulforhodamine B assay relative to control; settings: values are per cent of control
Summary of the method: (§3)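 NCI panel line grown in RPMI-1640 with 5% FBS and 2 mM L-glutamine, plated at 5000–40,000 cells/well, 24 h preincubation. Single final 10 µM from DMSO stock, 48 h at 37 °C, 5% CO2. TCA fixation (10% adherent, 16% suspension), SRB stain, absorbance 515 nm. Percent growth relative to untreated control.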

[13] = test system: MDA-MB-435; assay: Antitumor activity against human MDA-MB-435 cells at 10 uM after 48 hrs by sulforhodamine B assay relative to control; settings: MDA-MB-435, 48 h, values are per cent of control; summary of the method: as §1
[14] = test system: TK-10; assay: Antitumor activity against human TK10 cells at 10 uM after 48 hrs by sulforhodamine B assay relative to control; settings: TK-10, 48 h, values are per cent of control; summary of the method: as §3
[15] = test system: KM12; assay: Antitumor activity against human KM12 cells at 10 uM after 48 hrs by sulforhodamine B assay relative to control; settings: KM12, 48 h, values are per cent of control; summary of the method: as §1
[16] = test system: NCI/ADR-RES; assay: Antitumor activity against human NCI/ADR-RES cells at 10 uM after 48 hrs by sulforhodamine B assay relative to control; settings: values are per cent of control; summary of the method: as §2
[17] = test system: OVCAR-8; assay: Antitumor activity against human OVCAR8 cells at 10 uM after 48 hrs by sulforhodamine B assay relative to control; settings: OVCAR-8, 48 h, values are per cent of control; summary of the method: as §2
[18] = test system: HOP-92; assay: Antitumor activity against human HOP92 cells at 10 uM after 48 hrs by sulforhodamine B assay relative to control; settings: HOP-92, 48 h, values are per cent of control; summary of the method: as §1
[19] = test system: HCT-15; assay: Antitumor activity against human HCT15 cells at 10 uM after 48 hrs by sulforhodamine B assay relative to control; settings: HCT-15, 48 h, values are per cent of control; summary of the method: as §1
[20] = test system: UACC-62; assay: Antitumor activity against human UACC62 cells at 10 uM after 48 hrs by sulforhodamine B assay relative to control; settings: UACC-62, 48 h, values are per cent of control; summary of the method: as §3
[21] = test system: SK-MEL-2; assay: Antitumor activity against human SK-MEL-2 cells at 10 uM after 48 hrs by sulforhodamine B assay relative to control; settings: SK-MEL-2, 48 h, values are per cent of control; summary of the method: as §2
[22] = test system: OVCAR-4; assay: Antitumor activity against human OVCAR4 cells at 10 uM after 48 hrs by sulforhodamine B assay relative to control; settings: OVCAR-4, 48 h, values are per cent of control; summary of the method: as §2
[23] = test system: OVCAR-5; assay: Antitumor activity against human OVCAR5 cells after 48 hrs by sulforhodamine B assay; settings: OVCAR-5, 48 h
Summary of the method: (§4)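 Cells were cultured in RPMI-1640 (5% FBS, 2 mM L-glutamine), pre-incubated for 24 h with time-zero plates TCA-fixed, then exposed for 48 h to five serial dilutions. The SRB read-out at 515 nm used time-zero, control and test absorbances. GI50 solves [(Ti−Tz)/(C−Tz)]×100 = 50 (net protein increase). TGI is the concentration giving 100% growth inhibition.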

[24] = test system: SK-MEL-5; assay: Antitumor activity against human SK-MEL-5 cells after 48 hrs by sulforhodamine B assay; settings: SK-MEL-5, 48 h; summary of the method: as §4
[25] = test system: CCRF-CEM; assay: Antitumor activity against human CCRF-CEM cells at 10 uM after 48 hrs by sulforhodamine B assay relative to control; settings: values are per cent of control; summary of the method: as §1

Row | SMILES | growth, % of control at 10 µM [1] [%] | growth, % of control at 10 µM [2] [%] | growth, % of control at 10 µM [3] [%] | inhibition at 10 µM [4] [%] | growth, % of control at 10 µM [5] [%] | growth, % of control at 10 µM [6] [%] | growth, % of control at 10 µM [7] [%] | growth, % of control at 10 µM [8] [%] | growth, % of control at 10 µM [9] [%] | growth, % of control at 10 µM [10] [%] | growth, % of control at 10 µM [11] [%] | growth, % of control at 10 µM [12] [%] | growth, % of control at 10 µM [13] [%] | growth, % of control at 10 µM [14] [%] | growth, % of control at 10 µM [15] [%] | growth, % of control at 10 µM [16] [%] | growth, % of control at 10 µM [17] [%] | growth, % of control at 10 µM [19] [%] | growth, % of control at 10 µM [20] [%] | growth, % of control at 10 µM [21] [%] | further results
1 | COc1ccc(NC(=O)Nc2ccc(OCCCOc3ccc(NC(=O)Nc4ccc(OC)cc4)cc3)cc2)cc1 | 83.3 | 90.2 | 88.4 | 90.4 | 98.3 | 94.5 | 88.4 | 91.1 | 96.8 | 86.7 | 116 | 90.4 | 109 | 123 | 117 | 94.4 | 70.1 | 118 | 109 | 108 | growth, % of control at 10 µM [18]: 81.5%; growth, % of control at 10 µM [22]: 109%
2 | COc1ccc(NC(=O)Nc2ccccc2OCCCOc2ccccc2NC(=O)Nc2ccc(OC)cc2)cc1 | -36.8 | 82.4 | 46 | 18.8 | 63.7 | 47.6 | 7.9 | 22.6 | 17.7 | -29.6 | -11.4 | -39.7 | 41.6 | 22 | 23.8 | 59.8 | -65.3 | 65.5 | 3.9 | 65.8 | GI50 [23]: > 100 µM; TGI [23]: > 100 µM; GI50 [24]: > 100 µM; TGI [24]: > 100 µM; growth, % of control at 10 µM [25]: -7.12%; growth, % of control at 10 µM [22]: -67.2%
3 | O=C(Nc1ccc(Cl)cc1)Nc1ccc(OCCCOc2ccc(NC(=O)Nc3ccc(Cl)cc3)cc2)cc1 | 94.8 | 102 | 94.6 | 105 | 91.6 | 108 | 122 | 114 | 103 | 91.8 | 112 | 88.7 | 110 | 129 | 110 | 99.8 | 64.1 | 117 | 98.9 | 118 | growth, % of control at 10 µM [18]: 181%; growth, % of control at 10 µM [25]: 157%; growth, % of control at 10 µM [22]: 110%
